These results are taken from ChEMBL document CHEMBL4480362, “Design and synthesis of DNA-intercalative naphthalimide-benzothiazole/cinnamide derivatives: cytotoxicity evaluation and topoisomerase-IIα inhibition” (Medchemcomm, 2019).

In one test the test system is HT-29. Nature of the test: Cytotoxicity against human HT-29 cells assessed as reduction in cell viability after 48 hrs by MTT assay. The format is functional, cell-based. Particulars: HT-29, 48 h. The procedure, abridged:
(§1)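 Cell lines from NCCS were grown in DMEM with 10% FBS, penicillin and streptomycin at 37 °C, 5% CO2. Cells were seeded, left 24 h, then exposed to compound for 48 h. MTT (5 mg/ml stock) was added for 4 h. Formazan was dissolved in DMSO and absorbance read at 570 nm.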

Another test relates to MCF7. Kind of test: Cytotoxicity against human MCF7 cells assessed as reduction in cell viability after 48 hrs by MTT assay. The format is functional, cell-based. The conditions noted are these: MCF7, 48 h. The procedure, abridged:
as §1

Another test deals with A549. Kind of test: Cytotoxicity against human A549 cells assessed as reduction in cell viability after 48 hrs by MTT assay. Type of test: functional, cell-based. The conditions noted are these: A549, 48 h. The method in brief:
as §1

Test [1] deals with DNA topoisomerase 2-alpha (Homo sapiens) (UniProt P11388). Nature of the test: Inhibition of topoisomerase 2 (unknown origin) assessed as reduction in decatenation of kinetoplast DNA at 100 uM incubated for 30 mins by ethidium bromide staining based gel electrophoresis method.
Chain of DNA topoisomerase 2-alpha (Homo sapiens) (P11388 whole entry): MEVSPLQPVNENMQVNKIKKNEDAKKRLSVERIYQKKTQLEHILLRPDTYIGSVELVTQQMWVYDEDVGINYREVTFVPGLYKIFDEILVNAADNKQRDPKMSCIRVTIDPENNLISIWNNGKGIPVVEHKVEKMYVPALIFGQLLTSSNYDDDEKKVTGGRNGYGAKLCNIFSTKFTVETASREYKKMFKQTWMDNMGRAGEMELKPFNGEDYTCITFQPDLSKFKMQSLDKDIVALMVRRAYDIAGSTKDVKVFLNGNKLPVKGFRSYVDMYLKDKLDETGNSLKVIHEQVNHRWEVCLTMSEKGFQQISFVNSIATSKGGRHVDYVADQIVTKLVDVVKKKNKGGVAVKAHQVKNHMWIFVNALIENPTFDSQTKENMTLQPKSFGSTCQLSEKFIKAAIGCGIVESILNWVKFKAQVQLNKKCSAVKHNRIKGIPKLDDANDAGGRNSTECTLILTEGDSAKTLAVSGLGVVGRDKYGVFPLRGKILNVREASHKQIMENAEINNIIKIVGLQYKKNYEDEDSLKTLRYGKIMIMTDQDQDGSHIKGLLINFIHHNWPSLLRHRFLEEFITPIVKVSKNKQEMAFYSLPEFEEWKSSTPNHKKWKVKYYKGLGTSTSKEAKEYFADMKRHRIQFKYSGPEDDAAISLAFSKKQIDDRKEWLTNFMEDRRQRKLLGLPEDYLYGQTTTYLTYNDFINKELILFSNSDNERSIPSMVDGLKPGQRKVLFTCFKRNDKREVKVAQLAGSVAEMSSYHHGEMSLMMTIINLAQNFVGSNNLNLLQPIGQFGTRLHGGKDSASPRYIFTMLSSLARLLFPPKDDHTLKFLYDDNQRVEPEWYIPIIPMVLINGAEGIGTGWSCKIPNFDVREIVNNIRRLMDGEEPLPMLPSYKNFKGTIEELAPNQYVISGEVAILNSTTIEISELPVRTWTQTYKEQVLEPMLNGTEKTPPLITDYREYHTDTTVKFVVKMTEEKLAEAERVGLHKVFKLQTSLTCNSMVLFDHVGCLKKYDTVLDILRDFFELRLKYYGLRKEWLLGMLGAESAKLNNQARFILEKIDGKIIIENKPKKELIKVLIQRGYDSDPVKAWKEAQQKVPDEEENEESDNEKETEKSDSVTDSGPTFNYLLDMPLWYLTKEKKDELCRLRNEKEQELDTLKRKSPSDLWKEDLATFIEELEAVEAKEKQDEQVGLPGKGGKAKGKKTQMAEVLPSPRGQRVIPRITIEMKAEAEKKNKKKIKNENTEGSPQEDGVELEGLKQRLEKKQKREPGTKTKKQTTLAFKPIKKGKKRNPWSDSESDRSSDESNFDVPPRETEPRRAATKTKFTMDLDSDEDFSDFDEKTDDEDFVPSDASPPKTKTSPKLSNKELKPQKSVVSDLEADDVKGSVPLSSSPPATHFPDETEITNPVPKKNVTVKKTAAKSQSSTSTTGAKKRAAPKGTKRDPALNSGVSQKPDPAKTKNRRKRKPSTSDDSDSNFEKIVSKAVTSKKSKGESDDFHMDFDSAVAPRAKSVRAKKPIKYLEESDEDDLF
Test [2] concerns Calf thymus DNA. Kind of test: Binding affinity to calf thymus DNA assessed as increase in emission peak intensity at 10 uM by fluorescence spectroscopic method. The format is nucleic-acid assay. The conditions noted are these: Bos taurus. The method in brief: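 Compound held constant at 10 µM and titrated with CT DNA added in multiples of 0.5 µM, at 25 °C in a 1 cm quartz cuvette. Excitation at 350 nm; emission recorded from 355 to 500 nm after each addition. Spectra are averages of three scans.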

The subject of test [3] is Calf thymus DNA. Kind of test: Binding affinity to calf thymus DNA assessed as change in viscosity at 15 uM by ethidium bromide staining-based method. Type of test: nucleic-acid assay. Particulars: Bos taurus.
Test [4] concerns Calf thymus DNA. Nature of the test: Binding affinity to calf thymus DNA assessed as hyperchromicity at 15 to 30 uM by CD spectroscopic method. Type of test: nucleic-acid assay. The conditions noted are these: Bos taurus. The method in brief: (§2)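 CD spectra recorded from 225 to 325 nm with about 15 × 10^-6 M CT DNA. Compound:DNA molar ratios were 1:0 and 1:1, in 100 mM TE (pH 7.0) at 25 °C. Each spectrum is the average of three scans.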

For test [5], the system named is Panel NCI-60 (60 carcinoma cell lines). Nature of the test: Growth inhibition of human NCI60 cells after 72 hrs by SRB assay. The format is functional.
For test [6], the system named is Calf thymus DNA. Nature of the test: Binding affinity to calf thymus DNA assessed as hypochromic shift formation at 25 uM by UV-vis spectra method. Particulars: Bos taurus. Type of test: nucleic-acid assay. The procedure, abridged:
(§3)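 CT DNA titrated into a cuvette holding about 25 µM hybrid in 100 mM TE (pH 7.0), at 25 °C with a 1 cm quartz cell. The compound stock was in DMSO, diluted into buffer. DNA was added stepwise until the hybrid absorption band stayed at a fixed wavelength. Solutions were prepared fresh the same day.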

Test [7] deals with Calf thymus DNA. Nature of the test: Binding affinity to calf thymus DNA assessed as positive band formation at 15 to 30 uM by CD spectroscopic method. Type of test: nucleic-acid assay. The conditions noted are these: Bos taurus. The method in brief: as §2
The subject of test [8] is Calf thymus DNA. Nature of the test: Binding affinity to calf thymus DNA assessed as absorption band formation at 25 uM by UV-vis spectra method. Type of test: nucleic-acid assay. The conditions noted are these: Bos taurus. The method in brief: as §3
Test [9] relates to Calf thymus DNA. Kind of test: Binding affinity to calf thymus DNA assessed as bathochromic shift at 25 uM by UV-vis spectra method. The format is nucleic-acid assay. Particulars: Bos taurus. The procedure, abridged: as §3

Structures are written as SMILES. Active and inactive are the calls of the source. The rule behind the calls is not given here.

Consider `O=C(/C=C/c1cc(F)ccc1F)N1CCN(CCN2C(=O)c3cccc4cccc(c34)C2=O)CC1`, for which the results for the IC50 in the test with HT-29, in the test with MCF7 and in the test with A549 were 4.18 µM, 11.2 µM and 6.39 µM, respectively.

With `O=C(/C=C/c1ccccc1)N1CCN(CCN2C(=O)c3cccc4cccc(c34)C2=O)CC1`, the half-maximal inhibitory concentration (IC50) in the test with HT-29 is 16 µM; in the test on MCF7, 22.9 µM; in the test with A549, 21.9 µM. Also, the inhibition entry in test [1] was “inactive”. The result in the test on Calf thymus DNA [2] and with Calf thymus DNA [4] was Active. The result in the test with Calf thymus DNA [3] was inactive.

As for `O=C(/C=C/c1cc(F)cc(F)c1)N1CCN(CCN2C(=O)c3cccc4cccc(c34)C2=O)CC1`, the figures for the IC50 in the test on HT-29, in the test with MCF7 and in the test with A549 were 8.39 µM, 13.7 µM and 6.41 µM, respectively.

Turning to `COc1ccc2nc(NC(=O)CN3CCN(CCN4C(=O)c5cccc6cccc(c56)C4=O)CC3)sc2c1`, the IC50 worked out at 4.22 µM with HT-29, 7.94 µM with MCF7 and 4.76 µM in the test with A549.

On to `Cc1nc2ccc(NC(=O)CN3CCN(CCN4C(=O)c5cccc6cccc(c56)C4=O)CC3)cc2s1`, for which the values for the IC50 in the test on HT-29, in the test on MCF7 and in the test on A549 were 3.47 µM, 5.08 µM and 3.89 µM, respectively. Further, in test [1], the inhibition result was “Active”. Besides, the outcome in the test on Calf thymus DNA [2], in the test with Calf thymus DNA [3], in the test with Calf thymus DNA [4], in the test with Calf thymus DNA [6] and with Calf thymus DNA [7] was Active. In test [5], the GI50 lay within 1.19 to 14.1 µM.

Turning to `O=C(/C=C/c1ccc(F)c(F)c1)N1CCN(CCN2C(=O)c3cccc4cccc(c34)C2=O)CC1`, the figures for the IC50 in the test with HT-29, with MCF7 and in the test on A549 were 13.4 µM, 28.3 µM and 18.4 µM, respectively.

As to `CN(C)CCN1C(=O)c2cccc3cc(N)cc(c23)C1=O` [AMONAFIDE], the IC50 in the test on HT-29 was found to be 5.46 µM; in the test on MCF7, 4.05 µM; with A549 it was 7.76 µM. The inhibition result in test [1] was “inactive”.

In the case of `CCOc1ccc2nc(NC(=O)CN3CCN(CCN4C(=O)c5cccc6cccc(c56)C4=O)CC3)sc2c1`, the results for the IC50 in the test on HT-29, in the test on MCF7 and in the test on A549 were 11.1 µM, 17.4 µM and 16.6 µM, respectively.

With `COc1cccc(/C=C/C(=O)N2CCN(CCN3C(=O)c4cccc5cccc(c45)C3=O)CC2)c1`, the IC50 in the test on HT-29 amounted to 15.6 µM; in the test with MCF7, 34.1 µM; in the test with A549 it was 21.7 µM. Besides, the outcome with Calf thymus DNA [4] was Active.

For the molecule `O=C(CN1CCN(CCN2C(=O)c3cccc4cccc(c34)C2=O)CC1)Nc1ccc2ncsc2c1`, the outcome with Calf thymus DNA [8], in the test with Calf thymus DNA [2], with Calf thymus DNA [3], with Calf thymus DNA [4] and in the test with Calf thymus DNA [7] was Active. In addition, the results for the IC50 in the test on HT-29, in the test with MCF7 and in the test with A549 were 3.72 µM, 7.91 µM and 4.07 µM, respectively. The inhibition entry in test [1] is “Active”. The molecule further gave a GI50 in test [5] of 1.38 to 43.3 µM. Further, in the test on Calf thymus DNA [9], the Activity worked out at 2 nm.

As to `O=C(CN1CCN(CCN2C(=O)c3cccc4cccc(c34)C2=O)CC1)Nc1nc2ccccc2s1`, the IC50 came to 10.8 µM in the test on HT-29, 26.5 µM in the test on MCF7 and 14.8 µM with A549.

In the case of `O=C(/C=C/c1ccc(F)cc1F)N1CCN(CCN2C(=O)c3cccc4cccc(c34)C2=O)CC1`, the IC50 turned out to be 17.4 µM in the test on HT-29, 23.5 µM in the test on MCF7 and 16.2 µM in the test with A549.

In the case of `COc1ccc(/C=C/C(=O)N2CCN(CCN3C(=O)c4cccc5cccc(c45)C3=O)CC2)c(OC)c1`, the values for the IC50 in the test with HT-29, in the test on MCF7 and in the test on A549 were 23.9 µM, 28.7 µM and 27.2 µM, respectively.

Take `O=C(/C=C/c1cc(F)c(F)c(F)c1)N1CCN(CCN2C(=O)c3cccc4cccc(c34)C2=O)CC1`: the results for the half-inhibitory concentration (IC50) in the test on HT-29, with MCF7 and in the test with A549 were 13.8 µM, 19.5 µM and 14.8 µM, respectively.

Turning to `Cc1ccc2nc(NC(=O)CN3CCN(CCN4C(=O)c5cccc6cccc(c56)C4=O)CC3)sc2c1`, the IC50 with HT-29 came to 4.07 µM; in the test with MCF7, 15 µM; in the test on A549, 8.07 µM.

Turning to `O=C(/C=C/c1cccc(C(F)(F)F)c1)N1CCN(CCN2C(=O)c3cccc4cccc(c34)C2=O)CC1`, the IC50 stood at 17 µM in the test with HT-29, 26.4 µM with MCF7 and 19.7 µM in the test on A549.

Turning to `CCOc1ccc(/C=C/C(=O)N2CCN(CCN3C(=O)c4cccc5cccc(c45)C3=O)CC2)cc1`, the IC50 was 12 µM in the test on HT-29, 28.9 µM in the test with MCF7 and 19.4 µM in the test on A549.

For `O=C(/C=C/c1ccc2c(c1)OCO2)N1CCN(CCN2C(=O)c3cccc4cccc(c34)C2=O)CC1`, the result in the test on Calf thymus DNA [8], in the test on Calf thymus DNA [2], with Calf thymus DNA [3], with Calf thymus DNA [6] and in the test on Calf thymus DNA [7] was Active. In addition, the IC50 with HT-29 was found to be 3.8 µM; with MCF7, 18 µM; in the test with A549, 4.79 µM. Further, in test [1], the inhibition entry is “Active”.

In the case of `Cc1cc2nc(NC(=O)CN3CCN(CCN4C(=O)c5cccc6cccc(c56)C4=O)CC3)sc2cc1C`, the half-inhibitory concentration (IC50) was found to be 4.98 µM with HT-29, 12.6 µM with MCF7 and 6.2 µM in the test on A549.

Turning to `COc1ccc(/C=C/C(=O)N2CCN(CCN3C(=O)c4cccc5cccc(c45)C3=O)CC2)cc1O`, the IC50 was 10.3 µM in the test with HT-29, 13.7 µM in the test with MCF7 and 14.2 µM with A549.

`CN(C)c1ccc(/C=C/C(=O)N2CCN(CCN3C(=O)c4cccc5cccc(c45)C3=O)CC2)cc1`: the IC50 in the test on HT-29 came out at 4.01 µM; in the test with MCF7, 13.1 µM; in the test with A549, 8.26 µM.
